From ChEMBL document CHEMBL4038306, “Development of an Aryloxazole Class of Hepatitis C Virus Inhibitors Targeting the Entry Stage of the Viral Replication Cycle” (J Med Chem, 2017)

Key:
Plasma [1] = test: Tmax in CD-1 mouse plasma at 0.1 mg/kg, ip administered as single dose after […] by UPLC-MS/MS method; assay type: ADME, organism-based; conditions: in vivo
[2] = Ratio of Cmax in CD-1 mouse liver to plasma at 0.1 mg/kg, ip administered as single dose after […]; assay type: ADME, organism-based; conditions: liver and plasma
[3] = Tmax in CD-1 mouse liver at 10 mg/kg, ip administered as single dose after 24 hrs by UPLC-MS/MS method; assay type: ADME, organism-based
Summary of the method: (§1)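 Adult male CD-1 mice (25–39 g), one i.p. dose of 0.1, 1 or 10 mg/kg. […] Drug levels measured by UPLC–MS/MS and reported as means ± SEM. […] Serum ALT was also monitored.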

[4] = AUClast in CD-1 mouse liver at 10 mg/kg, ip administered as single dose after 24 hrs by UPLC-MS/MS method; assay type: ADME, organism-based; summary of the method: as §1
[5] = AUClast in CD-1 mouse plasma at 1 mg/kg, ip administered as single dose after 24 hrs by UPLC-MS/MS method; assay type: ADME, organism-based; summary of the method: as §1
[6] = Tmax in CD-1 mouse liver at 1 mg/kg, ip administered as single dose after 24 hrs by UPLC-MS/MS method; assay type: ADME, organism-based; summary of the method: as §1
[7] = Cmax in CD-1 mouse liver at 1 mg/kg, ip administered as single dose after 24 hrs by UPLC-MS/MS method; assay type: ADME, organism-based; design: dose 1 mg/kg, route intraperitoneal; summary of the method: as §1
[8] = AUClast in CD-1 mouse plasma at 0.1 mg/kg, ip administered as single dose after 24 hrs by UPLC-MS/MS method; assay type: ADME, organism-based; summary of the method: as §1
[9] = Tmax in CD-1 mouse plasma at 1 mg/kg, ip administered as single dose after 24 hrs by UPLC-MS/MS method; assay type: ADME, organism-based; summary of the method: as §1
[10] = Cmax in CD-1 mouse plasma at 1 mg/kg, ip administered as single dose after 24 hrs by UPLC-MS/MS method; assay type: ADME, organism-based; design: dose 1 mg/kg, route intraperitoneal; summary of the method: as §1
[11] = Tmax in CD-1 mouse plasma at 0.1 mg/kg, ip administered as single dose after 24 hrs by UPLC-MS/MS method; assay type: ADME, organism-based; summary of the method: as §1
[12] = Cmax in CD-1 mouse plasma at 10 mg/kg, ip administered as single dose after 24 hrs by UPLC-MS/MS method; assay type: ADME, organism-based; design: dose 10 mg/kg, route intraperitoneal; summary of the method: as §1
[13] = AUClast in CD-1 mouse plasma at 0.1 mg/kg, ip administered as single dose after […] by UPLC-MS/MS method; assay type: ADME, organism-based
[14] = Ratio of AUC (infinity) in CD-1 mouse liver to plasma at 0.1 mg/kg, ip administered as single dose after […]; assay type: ADME, organism-based; conditions: read-out: Ratio AUC
[15] = Ratio of AUClast in CD-1 mouse liver to plasma at 1 mg/kg, ip administered as single dose after 24 hrs; assay type: ADME, organism-based; conditions: read-out: Ratio AUC
Summary of the method: (§2)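 Adult male CD-1 mice (25–39 g), n = 3 per sampling time point, given one i.p. dose (0.1, 1 or 10 mg/kg). Plasma and liver levels measured by UPLC–MS/MS. […] Serum ALT was monitored alongside.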

Plasma [16] = test: Cmax in CD-1 mouse plasma at 0.1 mg/kg, ip administered as single dose after […] by UPLC-MS/MS method; assay type: ADME, organism-based; design: dose 0.1 mg/kg, route intraperitoneal; conditions: in vivo
[17] = Tmax in CD-1 mouse liver at 0.1 mg/kg, ip administered as single dose after […] by UPLC-MS/MS method; assay type: ADME, organism-based
[18] = AUClast in CD-1 mouse liver at 0.1 mg/kg, ip administered as single dose after 24 hrs by UPLC-MS/MS method; assay type: ADME, organism-based; summary of the method: as §1
[19] = AUClast in CD-1 mouse plasma at 10 mg/kg, ip administered as single dose after 24 hrs by UPLC-MS/MS method; assay type: ADME, organism-based; summary of the method: as §1
[20] = Cmax in CD-1 mouse liver at 0.1 mg/kg, ip administered as single dose after 24 hrs by UPLC-MS/MS method; assay type: ADME, organism-based; design: dose 0.1 mg/kg, route intraperitoneal; summary of the method: as §1
[21] = Ratio of AUClast in CD-1 mouse liver to plasma at 0.1 mg/kg, ip administered as single dose after 24 hrs; assay type: ADME, organism-based; conditions: read-out: Ratio AUC; summary of the method: as §2
[22] = AUClast in CD-1 mouse liver at 0.1 mg/kg, ip administered as single dose after […] by UPLC-MS/MS method; assay type: ADME, organism-based
[23] = Tmax in CD-1 mouse plasma at 10 mg/kg, ip administered as single dose after 24 hrs by UPLC-MS/MS method; assay type: ADME, organism-based; summary of the method: as §1
[24] = Cmax in CD-1 mouse liver at 10 mg/kg, ip administered as single dose after 24 hrs by UPLC-MS/MS method; assay type: ADME, organism-based; design: dose 10 mg/kg, route intraperitoneal; summary of the method: as §1
[25] = Drug uptake in CD-1 mouse liver at 1 mg/kg, ip administered as single dose after 24 hrs by UPLC-MS/MS method; assay type: ADME, organism-based; conditions: read-out: Drug uptake; summary of the method: as §1
[26] = Ratio of Cmax in CD-1 mouse liver to plasma at 0.1 mg/kg, ip administered as single dose after 24 hrs; assay type: ADME, organism-based
Summary of the method: (§3)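 Adult male CD-1 mice (25–39 g) received one intraperitoneal dose. Plasma and liver were sampled at set time points, n = 3 mice per time point. Compound levels were measured by UPLC–MS/MS.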

[27] = Cmax in CD-1 mouse plasma at 0.1 mg/kg, ip administered as single dose after 24 hrs by UPLC-MS/MS method; assay type: ADME, organism-based; design: dose 0.1 mg/kg, route intraperitoneal; summary of the method: as §1
[28] = Ratio of Cmax in CD-1 mouse liver to plasma at 1 mg/kg, ip administered as single dose after 24 hrs; assay type: ADME, organism-based; summary of the method: as §3
[29] = Ratio of AUClast in CD-1 mouse liver to plasma at 0.1 mg/kg, ip administered as single dose after […]; assay type: ADME, organism-based; conditions: read-out: Ratio AUC
[30] = Permeability of the compound by PAMPA; assay type: physicochemical; conditions: read-out: permeability
Summary of the method: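 Passive diffusion measured by stirred double-sink PAMPA; permeability expressed in 10⁻⁶ cm/s.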

[31] = Tmax in CD-1 mouse liver at 0.1 mg/kg, ip administered as single dose after 24 hrs by UPLC-MS/MS method; assay type: ADME, organism-based; summary of the method: as §1
[32] = Cmax in CD-1 mouse liver at 0.1 mg/kg, ip administered as single dose after […] by UPLC-MS/MS method; assay type: ADME, organism-based; design: dose 0.1 mg/kg, route intraperitoneal
[33] = Ratio of Cmax in CD-1 mouse liver to plasma at 10 mg/kg, ip administered as single dose after 24 hrs; assay type: ADME, organism-based; summary of the method: as §3
Plasma [34] = test: AUC (infinity) in CD-1 mouse plasma at 0.1 mg/kg, ip administered as single dose after […] by UPLC-MS/MS method; assay type: ADME, organism-based; design: dose 0.1 mg/kg, time infinity, route intraperitoneal; conditions: in vivo
[35] = AUClast in CD-1 mouse liver at 1 mg/kg, ip administered as single dose after 24 hrs by UPLC-MS/MS method; assay type: ADME, organism-based; summary of the method: as §1
[36] = Ratio of AUClast in CD1 mouse liver to plasma at 10 mg/kg, ip administered as single dose after 24 hrs; assay type: ADME, organism-based; conditions: CD-1, mouse, read-out: Ratio AUC; summary of the method: as §2
[37] = Drug uptake in CD-1 mouse liver at 0.1 mg/kg, ip administered as single dose after 5 mins by UPLC-MS/MS method; assay type: ADME, organism-based; conditions: read-out: Drug uptake; summary of the method: as §1

- Tmax (Plasma [1]): 4.98 min
- Kp at […] [2]: 126
- Tmax [3]: 7 h
- AUC(0-t) at 24 h [4]: 719 µM·h
- AUC(0-t) at 24 h [5]: 0.88 µM·h
- Tmax [6]: 4 h
- Cmax [7]: 9820 nM
- AUC(0-t) at 24 h [8]: 0.0494 µM·h
- Tmax [9]: 0.25 h
- Cmax [10]: 146 nM
- Tmax [11]: 4.98 min
- Cmax [12]: 4740 nM
- AUC(0-t) at […] [13]: 0.117 µM·h
- Kp at […] [14]: 510
- Kp at 24 h [15]: 224
- Cmax (Plasma [16]): 8.76 nM
- Tmax at […] [17]: 7 h
- AUC(0-t) at 24 h [18]: 19.7 µM·h
- AUC(0-t) at 24 h [19]: 17.6 µM·h
- Cmax [20]: 1110 nM
- Kp at 24 h [21]: 399
- AUC(0-t) at […] [22]: 52.3 µM·h
- Tmax [23]: 4.98 min
- Cmax [24]: 34500 nM
- concentration at 24 h [25]: 3330 to 9820 nM
- Kp at 24 h [26]: 126
- Cmax [27]: 8.76 nM
- Kp at 24 h [28]: 67
- Kp at […] [29]: 448
- Papp [30]: 522 ×10⁻⁶ cm/s
- Tmax [31]: 7 h
- Cmax at […] [32]: 1110 nM
- Kp at 24 h [33]: 7
- AUC (Plasma [34]): 0.0639 µM·h
- AUC(0-t) at 24 h [35]: 197 µM·h
- Kp at 24 h [36]: 41
- concentration at 5 min [37]: 390 nM
SMILES: Cc1oc(-c2ccc(Cl)c(Cl)c2)nc1CN1CCC(C(=O)NCCCN2C[C@H](C)C[C@H](C)C2)CC1
